CHT inh – inhibits the human high affinity choline transporter; actives 0.86% (n = 310,000); B-score at 10 µM; CHT-expressing cells, membrane potential dye, choline response; hits give low values; Q9GZV3;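 active = B-score over 3 SD under the library average, and starting fluorescence ratio not unusually high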;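 also: choline stimulus applied at its EC90 after an EC20 pre-addition; B-score computed on integrated fluorescence ratio after choline addition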
Target sequence (Q9GZV3 whole entry, looked up): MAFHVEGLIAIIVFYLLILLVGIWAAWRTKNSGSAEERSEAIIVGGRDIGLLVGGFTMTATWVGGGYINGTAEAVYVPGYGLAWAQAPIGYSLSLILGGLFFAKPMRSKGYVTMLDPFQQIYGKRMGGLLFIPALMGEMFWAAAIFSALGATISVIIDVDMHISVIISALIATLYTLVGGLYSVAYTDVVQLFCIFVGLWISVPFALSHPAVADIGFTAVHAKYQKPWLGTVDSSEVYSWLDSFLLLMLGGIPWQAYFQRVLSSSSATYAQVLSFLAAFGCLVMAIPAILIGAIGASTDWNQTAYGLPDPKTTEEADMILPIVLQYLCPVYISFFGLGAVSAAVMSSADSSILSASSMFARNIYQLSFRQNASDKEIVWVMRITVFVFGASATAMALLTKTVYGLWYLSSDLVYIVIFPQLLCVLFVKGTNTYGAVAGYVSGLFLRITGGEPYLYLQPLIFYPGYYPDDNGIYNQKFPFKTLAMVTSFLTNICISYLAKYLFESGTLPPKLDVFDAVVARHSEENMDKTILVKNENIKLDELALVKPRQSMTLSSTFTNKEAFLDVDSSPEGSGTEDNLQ
DSG3 Ab inh – human desmoglein-3 autoantibody binding inhibition. binding (percent of control), % at 10 µM. P32926. AID 588358. DSG3-coupled beads, scFv-anti-DSG3-GFP binding, flow cytometry; hits give low values. actives 0.48% (n = 310,000);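 active = binding more than 3 SD below its plate's average and above zero; inconclusive = below that plate limit but binding exactly zero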;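 also: hits lower antibody fragment binding to DSG3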
T cell HTS – T cell immune modulation candidate; 2C CD8+ T cell-vesicle binding, flow cytometry; hits give low values; response (vesicle binding), % at 7 µM; actives 0.068% (n = 330,000);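 active = response, share of CD8 T cells binding vesicles, and their 90th percentile fluorescence all below set limits, cut at about 80% in these data, passing the limit was not always enough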;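 also: values below 100% mean blocked vesicle binding to the CD8+ T cells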
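Assay system: 2C TCR transgenic mouse naive CD8+ T cells, MACS-purified | Read-out: CD8+ gate FL2 mean fluorescence as % of same-row positive control | Signal: High-throughput flow cytometry with anti-B7-1 and anti-CD8 staining | Timing: Binding step 1.5 h, 37 °C, antibody labelling 20 min, ice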
GPR7 antag – blocks human GPR7 receptor signaling. inhibition, % at 4.4 µM. actives 1.1% (n = 290,000). P48145. GPR7-expressing cells, fluorescence antagonist assay; in the data active = inhibition above about 16%, passing the limit was not always enough;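 also: cells stimulated with the agonist NPW; 0% = agonist with vehicle and 100% = vehicle without agonist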
pCIP destab – lowers stability of the mouse p/CIP coactivator protein | Q05BA5 | F442A p/CIP-EGFP cells, EGFP fluorescence, 16 h | decrease of EGFP signal, % at 10 µM | actives 0.01% (n = 290,000) | AID 1984;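 active = EGFP signal decrease of at least 30% at 10 µM or well 3 SD below plate mean, unless failing retest; inactive = the rest, including hits failing retest or dose response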
CHT PAM – human CHT allosteric activation; actives 0.49% (n = 310,000); Q9GZV3; B-score at 10 µM; AID 488977; CHT-expressing cells, membrane potential dye, choline EC20; hits give high values; LV-AA mutant CHT in HEK293 cells;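 active = initial fluorescence not abnormally high and integrated response B-score, plate-corrected, over 3 SD above library mean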
CHT block conf – human CHT inhibition, confirmatory screen; shares compounds with CHT inh; CHT-expressing cells, choline membrane potential dye; LV-to-AA substituted CHT, HEK293 cells; CHT activity remaining % of control (hits give low values), % at 10 µM; actives 70% (n = 2,400); AID 493221;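 active = choline transporter activity left, mean of duplicates at 10 µM, below buffer-only control mean minus 3 SD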;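 also: depolarization triggered by choline at its EC90 following an EC20 pre-addition; 0% = hemicholinium-3 full block and 100% = buffer-only control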
HEK293 MPD ctr – activity in parental HEK293 cells lacking CHT; shares compounds with CHT inh; actives 4% (n = 2,400); membrane potential ratio readout (active if shifted either direction beyond buffer ±3SD; no single direction) at 10 µM; membrane potential dye, choline response; active = decrease or increase beyond buffer ±3SD;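 also: parental cells lack the transporter so any hit is non-specific; ratio is peak minus trough fluorescence over baseline after EC90 choline challenge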
Numbers without * were called inactive; i = inactive; ? = inconclusive; / = no result shown. Compounds with a hit are over-represented: about 2.3% of the library has one in this group of screens.

SMILES	CHT inh	DSG3 Ab inh	T cell HTS	GPR7 antag	pCIP destab	CHT PAM	CHT block conf	HEK293 MPD ctr
Cn1c2ccccc2c2cnn(CC(=O)NCCCN3CCN(c4ccccc4F)CC3)c(=O)c21	-5.5*	101	342	-2	9	i	i	i
O=C(NCC(c1ccco1)N1CCCC1)c1cc2cc(Cl)ccc2o1 (centres undefined)	/	109	212	/	/	/	/	/
COc1cccc(/C=C2\SC(=S)N(NS(=O)(=O)c3ccccc3)C2=O)c1OC	-5.7*	101	313	-17	-8	i	44%*	i
CCOC(=O)[C@H]1[C@H]2COc3ccc(Br)cc3[C@@H]2N2C(=O)CN(Cc3ccccc3)C(=O)[C@@]12C	/	105	206	/	/	/	/	/
CC1=C(c2ccccc2)C(O)(c2ccccc2)C(C)C1=O (centres undefined)	/	118	/	/	/	/	/	/
CC(C)CNS(=O)(=O)c1ccc(CCC(=O)N2CCN(Cc3ccc4c(c3)OCO4)CC2)cc1	-5.6*	90	123	-6	-32	i	62%*	i
CC(C)(C)n1nnnc1C(c1ccc2ncccc2c1)N1CCC(O)CC1 (centres undefined)	-5.3*	96	247	-9	1	i	i	i
O=C1c2ccccc2C(=O)N1CCCCSc1nnc2c(Cl)cc(Cl)cn12	-5.4*	?	434	-7	-24	i	i	i
CC(C(=O)N1CCCC1)N(c1ccc(Cl)cc1)S(C)(=O)=O (centres undefined)	/	99	/	/	/	/	/	/
CC1(C)CC(=O)/C(=C(\O)CCCN2C(=O)c3ccccc3C2=O)C(=NCC(=O)O)C1	-5.4*	96	351	-11	6	i	i	i
C(=NN=C(NN=Cc1cccs1)NN=Cc1cccs1)c1cccs1	/	90	/	/	/	/	/	/
CCCc1nc2oc(C(=O)OCC)c(N)c2c2c1COC(C)(C)C2	-6.3*	101	313	-7	-17	i	33%*	i
O=c1c(Cl)c(O)ccn1C1OC(CO)C(O)C1O (centres undefined)	/	89	/	/	/	/	/	/
O=C(Nc1cccc([N+](=O)[O-])c1)NN1CCCCCC1	/	117	/	/	/	/	/	/
O=C(O)c1ccc(N2C(=O)CSC2=S)cc1	-6.4*	99	763	/	/	i	69%*	i
Cc1ccc(Nc2nc(Cl)nc3ncn(C)c23)c(C)c1	/	94	/	/	/	/	/	/
O=C(CCc1ccc(S(=O)(=O)N2CCOCC2)cc1)N/N=C/c1ccc(O)c(O)c1O	-12*	94	234	-6	-15	i	i	i
CCN(C(=O)CSc1nnc(-c2ccc(C)cc2)n1N)c1c(N)n(Cc2ccccc2)c(=O)[nH]c1=O	/	102	/	/	/	/	/	/
COc1cccc(/C=N/NC(=O)C(=O)NCc2cccnc2)c1OC	-5.9*	106	167	-1	-13	i	i	i
CCN(CC)C(=O)C1=C(C)N(Cc2ccc(OC)cc2)C(=O)C(CC(=O)NCCN2CCOCC2)C1 (centres undefined)	/	102	/	/	/	/	/	/
Cc1ccc(NC(=O)c2ncn(CCCNCc3ccccn3)n2)cc1C	/	109	/	/	/	/	/	/
O=C(CN1C(=O)S/C(=C\c2cccc(Cl)c2)C1=O)NCCCn1ccnc1	-5.8*	96	220	13	5	i	56%*	i
C=CCc1ccc(O)c(-c2cc(CC=C)ccc2O)c1	-9.9*	103	101	-14	-15	i	36%*	i
CCN(c1ccccc1)S(=O)(=O)c1ccc(Oc2ccccc2)c(N)c1	/	119	/	/	/	/	/	/
CN1CCC(N(C)C(=S)NCCc2ccccc2)CC1	-7.3*	119	353	-2	2	i	i	i
SMILES	CHT inh	DSG3 Ab inh	T cell HTS	GPR7 antag	pCIP destab	CHT PAM	CHT block conf	HEK293 MPD ctr
CCc1ccc(/C(C)=N/NC(=O)c2ccc(-n3cnnn3)cc2)cc1	/	/	22	/	/	/	/	/
COc1cc(OC)c(C(=O)Nc2cc(S(=O)(=O)N3CCOCC3)ccc2N2CCOCC2)cc1OC	/	101	/	/	/	/	/	/
CC[C@]12c3[nH]c4cc(-c5ccco5)ccc4c3CCN1C(=O)[C@@H](CC(=O)NCc1ccc(OC)c(OC)c1)C[C@@H]2C(=O)N1CCN(C(=O)c2ccco2)CC1	/	102	/	/	/	/	/	/
O=C(C1CCCN(c2ncnc3c2nc2n3CCCCC2)C1)N1CCN(c2ccc(F)cc2)CC1 (centres undefined)	-8*	/	444	-7	-14	i	37%*	i
O=C(Nc1c2c(nn1-c1ccccc1)CS(=O)(=O)C2)c1ccc(Br)o1	/	107	/	/	/	/	/	/
COc1ccc(-c2csc3ncnc(NCCCO)c23)cc1	-5.8*	89	174	-15	-3	i	59%*	i
O=[N+]([O-])c1ccc(O)c(/C=N/n2cnc3ccccc32)c1	-5*	117	217	-3	15	i	i	i
CN(C(=O)COC(=O)COc1ccc2ccccc2c1)c1ccccc1	/	98	/	/	/	/	/	/
CCOc1cccc2sc(N(CCN(C)C)C(=O)c3ccc4c(c3)OCCO4)nc12	-8.4*	/	367	1	3	i	19%*	i
O=C(NC1CCCCC1)C(c1ccc2ncccc2c1)N(Cc1cccs1)C(=O)c1cccs1 (centres undefined)	-5.5*	104	548	-5	-24	i	i	i
O=S(=O)(Nc1nc(-c2ccccc2)cs1)c1cc(Cl)ccc1Cl	i	122	176	-10	1	i	/	/
CC(CCc1ccc(O)cc1)NCc1ccc(Br)cc1 (centres undefined)	-5.1*	118	315	5	-1	i	i	i
COC(=O)c1ccc(CNC(=O)CSc2nc3ccccc3[nH]2)cc1	i	/	938	-14	-7	i	/	/
Fc1ccc(-c2ccc3c(c2)C2CC3CCN2)cc1 (centres undefined)	/	101	/	/	/	/	/	/
CC1=C(C(=O)N2CCOCC2)CC(CC(=O)NC2CCCC2)C(=O)N1CCCN1CCCC1=O (centres undefined)	/	101	/	/	/	/	/	/
CN(C)CCCn1c(=S)[nH]c2ccccc2c1=O	i	111	212	-8	1	i	/	/
O=[N+]([O-])c1c(Nc2ccccc2O)cc(Cl)c2nonc12	-8.5*	112	140	22	-28	i	38%*	i
COc1ccc(-n2cnnc2SCC(=O)Nc2cc(S(=O)(=O)N3CCCCC3)ccc2C)cc1	-5.3*	113	199	-1	1	i	53%*	i
COc1ccc(C2=NN(c3ccc(C(=O)O)cc3)C(c3ccc(OC)c(OC)c3)C2)cc1 (centres undefined)	-5.3*	/	282	-19	-25	i	62%*	i

Screens deposited in PubChem BioAssay by several laboratories.
